From PubChem BioAssay
KCNK9 inh: human KCNK9 channel inhibition. hit rate 1.2% among 310,000. Q9NPC2. HEK293 KCNK9, FluxOR thallium flux fluorescence; hits give low values. B-score at 10 µM;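 active = ratio B-score over 3 SD below the library mean, with starting fluorescence within 5 SD of its mean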;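 note: negative B-score means less thallium flux so channel inhibition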
KCNQ1 block: human KCNQ1 channel inhibition; P51787; CHO-K1 KCNQ1, FluxOR thallium flux fluorescence; hits give high values; B-score at 10 µM; hit rate 1.3% among 310,000; AID 2642;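 active = compounds whose thallium flux B-score, printed positive for inhibition, exceeds three library SD while starting fluorescence stays within three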;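 note: channel opened by potassium depolarization with thallium stimulus after 20 min compound exposure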
Target sequence (P51787 whole entry, looked up): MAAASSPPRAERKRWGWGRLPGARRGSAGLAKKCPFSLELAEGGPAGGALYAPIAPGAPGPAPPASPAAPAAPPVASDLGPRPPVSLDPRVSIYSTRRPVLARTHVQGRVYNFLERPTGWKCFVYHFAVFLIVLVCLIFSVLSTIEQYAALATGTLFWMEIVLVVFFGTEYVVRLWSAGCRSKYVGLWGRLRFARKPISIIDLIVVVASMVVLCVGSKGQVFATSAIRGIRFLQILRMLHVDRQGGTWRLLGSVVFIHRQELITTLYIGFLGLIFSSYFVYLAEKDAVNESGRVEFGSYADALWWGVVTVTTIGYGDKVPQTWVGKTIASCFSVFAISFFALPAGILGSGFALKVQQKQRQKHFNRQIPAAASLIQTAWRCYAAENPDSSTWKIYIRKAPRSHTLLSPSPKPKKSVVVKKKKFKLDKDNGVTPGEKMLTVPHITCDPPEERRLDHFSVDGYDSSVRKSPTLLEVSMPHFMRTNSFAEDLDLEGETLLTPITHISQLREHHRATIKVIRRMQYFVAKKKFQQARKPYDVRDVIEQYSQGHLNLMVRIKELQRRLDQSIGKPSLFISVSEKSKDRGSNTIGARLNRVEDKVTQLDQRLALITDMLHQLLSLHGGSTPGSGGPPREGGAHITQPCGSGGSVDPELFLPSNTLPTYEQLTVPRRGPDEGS
KCNK3 block: human KCNK3 channel inhibition, primary screen | O14649 | CHO-KCNK3 thallium flux, FluxOR fluorescence; hits give low values | B-score at 10 µM | hit rate 0.84% among 340,000 | AID 602410;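 active = B-score under library mean minus 4 SD, starting fluorescence ratio at most library mean plus 5 SD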;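 note: more negative B-score means stronger inhibition of thallium flux through KCNK3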
hERG protect: hERG (human) protection from proarrhythmic block. activation (rescue from dofetilide block), less the hit threshold, % at 10 µM. hit rate 0.51% among 310,000. AID 1511. Q12809. CHO-hERG, FluxOR thallium flux, dofetilide IC70 present;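 active = activation above the mean of controls blocked by dofetilide plus 5 SD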;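 note: thallium influx through hERG after potassium depolarization seen as dye fluorescence rise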
KCNQ1 pot: human KCNQ1 channel potentiation or activation; P51787; CHO-K1 KCNQ1, thallium flux FluxOR fluorescence; hits give high values; B-score at 10 µM; hit rate 0.35% among 310,000;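 active = fluorescence ratio B-score, a plate-corrected score, at least three library SD, with initial intensity B-score within 5 SD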
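Schedule – 37 °C overnight plating, 90-min dark dye load, 20-min compound pretreatment · System – stable KCNQ1 CHO-K1 line · Probe or stimulus – thallium- and potassium-containing depolarizing buffer · Measured by – kinetic FluxOR fluorescence, 10 s baseline plus 110 s post-stimulus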
Kir21 block: Kir2.1 (mouse) channel inhibition; P35561; HEK293-Kir2.1, FluxOR thallium flux fluorescence; hits give low values; B-score at 10 µM; hit rate 0.85% among 310,000; AID 1672;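 active = fluorescence ratio B-score at or below minus 3 SD of library scores, with starting-brightness B-score within 2 SD, cut at about -4.2 in these data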;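 note: channel flux triggered by added potassium and thallium sulfate stimulus; B-score of peak minus minimum fluorescence over baseline after thallium stimulus; more negative B-score means stronger Kir2.1 block with less thallium influx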
KCNK9 inh conf: human KCNK9 inhibitor confirmation | shares compounds with KCNK9 inh | HEK293 KCNK9 cells, FluxOR thallium flux fluorescence | inhibition, % at 10 µM | hit rate 43% among 4,900 | AID 492992;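 active = thallium signal inhibited by more than 5 SD of the compound-free buffer control wells, on both duplicate plates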;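 note: 0% = assay buffer control wells without compound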
Kir2-1 spec: mouse Kir2.1 off-target activity of KCNK9 modulators. shares compounds with KCNK9 inh. AID 492993. Kir2.1 cells, FluxOR thallium flux fluorescence. inhibition, % at 10 µM. hit rate 4% among 4,900;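 active = thallium signal drop more than 5 SD beyond the mean of the no-compound control wells, seen in both duplicate plates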;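 note: signal is fluorescence rise after thallium addition divided by baseline fluorescence; plate controls were assay buffer only for no effect and full block by chlorpromazine control for full effect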
HEK293 Tl ctr: second check of KCNK9 modulator effects in non-induced HEK293 cells; shares compounds with KCNK9 inh; FluxOR thallium flux; inhibition, % at 10 µM; hit rate 40% among 4,900; AID 492997;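 active = thallium signal drop beyond 5 SD of the untreated control mean, on both duplicate plates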;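 note: plate controls were buffer only IC0 wells for no effect and SID17386958 at its maximal inhibitory level for full effect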
KCNK3 confirm: human KCNK3 channel inhibition, confirmation assay. shares compounds with KCNK3 block. CHO-KCNK3 thallium flux, FluxOR fluorescence; 0% buffer, 100% carvedilol maximal block. ratio percent of control, % at 10 µM. hit rate 99% among 2,400. AID 651638;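 active = ratio percent of control, averaged over triplicates, above buffer control mean plus 5 SD, cut at about 64% in these data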;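 note: ratio is the fluorescence rise from min to max over baseline after thallium stimulus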
KCNK3 noninduced: counter-screen for KCNK3 inhibitors: effect in non-induced cells; AID 651747; hit rate 40% among 2,400; shares compounds with KCNK3 block; thallium flux ratio (lower = more inhibition) at 10 µM; non-induced KCNK3 parental cells, FluxOR thallium flux; hits give low values;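 active = thallium flux ratio, averaged over three wells, more than 5 SD below the buffer control mean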;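 note: host cells are CHO cells without KCNK3 induction; ratio is peak minus trough fluorescence over baseline then normalized to buffer controls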
The depositor's hits bear a star; i = inactive; nt = no result shown. In the library only some 3.8% were active in any assay of this set; here they are far more common.

SMILES	KCNK9 inh	KCNQ1 block	KCNK3 block	hERG protect	KCNQ1 pot	Kir21 block	KCNK9 inh conf	Kir2-1 spec	HEK293 Tl ctr	KCNK3 confirm	KCNK3 noninduced
COc1ccc(CNC(=O)c2cccc(-c3ccc(C)c4ccccc34)n2)cc1	i	i	i	-11	i	0.22	i	i	i	nt	nt
CN(Cc1ccccc1F)C(=O)c1ccc(Oc2ccccc2)cc1	i	i	i	-14	i	-0.96	i	i	i	nt	nt
CC(=O)c1ccc(OCc2ncc(C(F)(F)F)cc2Cl)cc1	i	i	i	-2	i	-0.47	nt	nt	nt	nt	nt
CC(=O)Nc1ccc(S(=O)(=O)N2CCCCC2C(=O)O)cc1 (configuration not stated)	i	i	i	-14	i	1.2	nt	nt	nt	nt	nt
Cc1cc(C)cc(NC(=O)c2ccc(Cn3nc(C)c(Cl)c3C)o2)c1	-10*	i	-9.4*	-13	i	0.55	i	i	i	137*	0.12*
O=C(NNC(=O)c1ccccc1OCc1ccccc1)c1ccccc1F	-9.8*	i	-11*	-13	i	0.95	29%*	i	24%*	118*	0.15*
Cc1cccc(NC(=O)c2ccc([N+](=O)[O-])o2)c1C	i	i	i	-12	i	0.27	nt	nt	nt	nt	nt
Cc1ccc(S(=O)(=O)C(C#N)c2nc3ccccc3nc2N2CCN(C)CC2)cc1 (configuration not stated)	i	i	i	-7	i	0.52	nt	nt	nt	nt	nt
C=C(C)Cn1c(SCC#N)nc2ccccc2c1=O	i	i	i	-8	i	-0.07	nt	nt	nt	nt	nt
c1ccc(-n2nnnc2SCCCSc2nc3ccccc3s2)cc1	-15*	i	-9.9*	-13	i	-0.21	62%*	i	46%*	103*	i
COc1ccccc1NC(=O)c1ccc(COc2ccccc2Br)o1	-13*	i	-10*	-7	i	-1.6	56%*	i	42%*	130*	0.15*
CCN(C(=O)CSc1nc2n[nH]c(C)c2c(=N)n1-c1ccc(Cl)c(C)c1)c1cccc(C)c1	-21*	i	-12*	-8	i	0.27	68%*	i	40%*	97*	0.13*
COc1ccc(C(=O)C2CCCN(C/C=C/c3ccccc3OC)C2)c(OC)c1 (configuration not stated)	i	i	i	-20	i	-2.7	i	i	i	nt	nt
O=C(c1ccco1)N1CCN(c2nc(C3CC3)nc3sc4c(c23)CCCC4)CC1	-19*	i	-8.7*	-18	i	0.75	66%*	i	28%*	117*	0.13*
CN(C)S(=O)(=O)c1ccc(N2CCCC2)c(C(=O)NCC2COc3ccccc3O2)c1 (configuration not stated)	i	i	i	-16	i	0.58	i	i	i	nt	nt
COc1cccc(OC)c1C(=O)Nc1cccc(-c2nc3ccccc3[nH]2)c1	-13*	i	-9.9*	-6	i	1.7	40%*	i	i	133*	0.12*
CCOC(=O)c1nn(-c2cccc(OC)c2)c(-c2ccccc2)c1C(=O)c1ccccc1	-10*	i	-9.3*	-7	i	1.5	50%*	i	i	113*	0.14*
Cn1c(=O)c2c(nc(CN3CCN(c4ccccc4F)CC3)n2CCCc2ccccc2)n(C)c1=O	i	i	i	-7	i	0.39	i	i	i	nt	nt
COc1ccc(N2CCN(C(=O)CSc3nnc4n3C(C)(C)Cc3ccccc3-4)CC2)cc1	i	i	i	-13	i	-0.1	nt	nt	nt	nt	nt
CC(C)(C)n1nnnc1C(c1cccs1)N(Cc1ccccc1)Cc1ccco1 (configuration not stated)	-19*	9*	-12*	-18	i	-0.81	66%*	i	46%*	113*	0.15*
O=c1c2ccccc2nc(SCc2ccccc2)n1Cc1ccco1	-12*	i	-11*	-12	i	-0.78	62%*	i	43%*	104*	i
CCOC(=O)c1ccccc1NC(=S)N1CC(C)CC(C)C1 (configuration not stated)	i	i	i	-7	i	-1	i	i	i	nt	nt
Cc1ccc(S(=O)(=O)N(C)C)cc1NC(=O)C(C)OC(=O)c1ccc2c(c1)OCCO2 (configuration not stated)	i	i	i	-12	i	-0.68	nt	nt	nt	nt	nt
CC(C)C(Sc1nc(-c2ccccc2)cc(-c2ccccc2)c1C#N)C(=O)O (configuration not stated)	i	i	i	-11	i	0.1	i	i	i	nt	nt
CC(C)(C)c1ccc(/C=C/C(=O)N2CCc3ccccc3C2)cc1	i	13*	-11*	-4	i	0.07	i	i	26%*	124*	0.15*
SMILES	KCNK9 inh	KCNQ1 block	KCNK3 block	hERG protect	KCNQ1 pot	Kir21 block	KCNK9 inh conf	Kir2-1 spec	HEK293 Tl ctr	KCNK3 confirm	KCNK3 noninduced
O=C(Nc1cccc(NC(=O)c2ccccc2Cl)c1)c1cccs1	-13*	i	i	-2	i	-0.28	57%*	i	28%*	112*	i
COc1ccc(C(C(=O)NC2CCCC2)N(C(=O)c2snc(C(N)=O)c2N)c2cc(C)ccc2OC)cc1OC (configuration not stated)	i	i	i	-11	i	0.79	nt	nt	nt	nt	nt
O=C(c1ccccc1)c1ccc(C(=O)N2CCOCC2)cc1	i	i	i	-8	i	1.2	nt	nt	nt	nt	nt
CCc1ccc(-c2cc(C)no2)cc1S(=O)(=O)N1CCOc2ccc(C)cc21	-8.9*	i	-11*	-8	i	0.43	48%*	i	33%*	125*	0.16*
CSc1nc(Cl)c(Cc2ccc(OC(C)C)cc2)c(N(C)C)n1	-8.4*	i	-8.8*	-20	i	0.01	i	i	38%*	134*	0.13*
O=C(N/N=C/C(Br)=C/c1ccccc1)c1ccccc1F	-9.2*	i	-9.4*	3	i	1.8	28%*	i	i	98*	i
Cc1cc(NC(=O)CSc2cc(Cl)ccc2Cl)n(-c2ccccc2)n1	-10*	i	-9.6*	-22	i	-2.2	48%*	i	i	127*	0.14*
Cc1cc(-c2ccc(C(C)C)c(S(=O)(=O)N3CCC(C)CC3)c2)on1	-17*	15*	-17*	-6	i	-0.02	66%*	i	53%*	75*	i
Cc1ccc(NC(=O)OC(C)N2CCCCC2)cc1NC(=O)OC(C)N1CCCCC1 (configuration not stated)	nt	nt	i	nt	nt	nt	nt	nt	nt	nt	nt
